According to ChEMBL document CHEMBL1158088, “Bioactive triterpene glycosides from the sea cucumber Holothuria fuscocinerea” (J Nat Prod, 2006):

Tests used:
[1] = system: HL-60; assay: Cytotoxicity against human HL-60 cells after 72 hrs by MTT assay; assay type: functional, cell-based; details: HL-60, 72 h
How it was run: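 HL-60 human leukemia cells exposed to glycosides for 72 h; viability read by MTT colorimetric assay in 96-well microplates. Dose–response curves plotted; IC50 = concentration giving 50% reduction of absorption versus control cells. Three independent experiments, each concentration in triplicate wells; mean ± SD. 10-Hydroxycamptothecine as positive control.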

[2] = system: Bel-7402; assay: Cytotoxicity against human Bel-7402 cells after 72 hrs by sulforhodamine B assay; assay type: functional, cell-based; details: Bel-7402, 72 h
How it was run: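 BEL-7402 human hepatoma cells treated 72 h; cell protein measured by sulforhodamine B assay. IC50 taken from dose–response curves as concentration causing 50% drop in absorption relative to control cells. Means ± SD of three independent experiments, triplicate wells per concentration. 10-Hydroxycamptothecine served as positive control.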

Structure (SMILES)	IC50 [1]	IC50 [2]
CO[C@@H]1[C@@H](O)[C@H](O[C@@H]2[C@@H](O)[C@H](O[C@H]3[C@H](O)[C@@H](O)[C@H](O[C@H]4[C@H](O[C@H]5CC[C@]6(C)C7=C[C@H](O)[C@@]89C(=O)O[C@@](C)(C(=O)CCC(C)(C)OC(C)=O)[C@H]8CC[C@@]9(C)[C@@H]7CC[C@H]6C5(C)C)OC[C@@H](OS(=O)(=O)O)[C@@H]4O)O[C@@H]3C)O[C@H](CO)[C@H]2O)O[C@H](CO)[C@H]1O [FUSCOCINEROSIDE A]	6210 nM	5580 nM
CO[C@@H]1[C@@H](O)[C@H](O[C@@H]2[C@@H](O)[C@H](O[C@H]3[C@H](O)[C@@H](O)[C@H](O[C@H]4[C@H](O[C@H]5CC[C@]6(C)C7=C[C@H](O)[C@@]89C(=O)O[C@@](C)(C(=O)CCC(C)C)[C@H]8CC[C@@]9(C)[C@@H]7CC[C@H]6C5(C)C)OC[C@@H](OS(=O)(=O)O)[C@@H]4O)O[C@@H]3C)O[C@H](CO)[C@H]2O)O[C@H](CO)[C@H]1O [FUSCOCINEROSIDE B]	3750 nM	2640 nM
CO[C@@H]1[C@@H](O)[C@H](O[C@@H]2[C@@H](O)[C@H](O[C@H]3[C@H](O)[C@@H](O)[C@H](O[C@H]4[C@H](O[C@H]5CC[C@]6(C)C7=C[C@H](O)[C@@]89C(=O)O[C@@](C)(C%10CCC(C)(C)O%10)[C@H]8CC[C@@]9(C)[C@@H]7CC[C@H]6C5(C)C)OC[C@@H](OS(=O)(=O)O)[C@@H]4O)O[C@@H]3C)O[C@H](CO)[C@H]2O)O[C@H](CO)[C@H]1O (some centres not stated) [FUSCOCINEROSIDE C]	880 nM	580 nM
CO[C@@H]1[C@@H](O)[C@H](O[C@@H]2[C@@H](O)[C@H](O[C@H]3[C@H](O)[C@@H](O)[C@H](O[C@H]4[C@H](O[C@H]5CC[C@]6(C)C7=C[C@H](O)[C@@]89C(=O)O[C@@](C)(C%10CCC(C)(C)O%10)[C@@]8(O)CC[C@@]9(C)[C@@H]7CC[C@H]6C5(C)C)OC[C@@H](OS(=O)(=O)O)[C@@H]4O)O[C@@H]3C)O[C@H](CO)[C@H]2O)O[C@H](CO)[C@H]1O (some centres not stated) [HOLOTHURIN A]	4420 nM	760 nM
CC[C@@]1(O)C(=O)OCc2c1cc1n(c2=O)Cc2cc3cc(O)ccc3nc2-1 [HYDROXYCAMPTOTHECIN]	410 nM	280 nM
CO[C@@H]1[C@@H](O)[C@H](O[C@@H]2[C@@H](O)[C@H](O[C@H]3[C@H](O)[C@@H](O)[C@H](O[C@H]4[C@H](O[C@H]5CC[C@]6(C)C7=C[C@H](O)[C@@]89C(=O)O[C@@](C)(CCCC(C)C)[C@H]8CC[C@@]9(C)[C@@H]7CC[C@H]6C5(C)C)OC[C@@H](OS(=O)(=O)O)[C@@H]4O)O[C@@H]3C)O[C@H](CO)[C@H]2O)O[C@H](CO)[C@H]1O [PERVICOSIDE C]	4480 nM	660 nM
